Data: ChEMBL document CHEMBL1143425, “Paradoxical growth effect of caspofungin observed on biofilms and planktonic cells of five different Candida species” (2007)
≈ marks a conversion by molar mass, not a printed value. Calls of active or inactive are those of the source.

What was measured:
Candida orthopsilosis [1] = test: Antimicrobial activity against Candida orthopsilosis BR-A39 grown as biofilm after 48 hrs by XTT reduction assay; format: functional; conditions: Lodderomyces orthopsilosis
Procedure, shortened: (§1)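 Isolates were grown on Sabouraud agar (30°C, 24 h), then overnight in RPMI 1640 with MOPS, pH 7.0, at 35°C with shaking. Cells were washed and set to ~1 × 10^7 cells/ml, attached 1.5 h at 37°C, and grown 24 h. Biofilms were then exposed to caspofungin in 10 twofold dilutions (2–1,024 μg/ml) for 48 h at 35°C with shaking. Read-out was XTT-menadione, 1 h, 35°C, dark, A490, cell-free blank subtracted. MIC was the 50% drop in activity versus drug-free control. Tested in duplicate.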

Candida parapsilosis [2] = test: Antimicrobial activity against Candida parapsilosis BR-A26 grown as planktonic cell after 48 hrs by XTT reduction assay; format: functional; conditions: Lodderomyces parapsilosis
Procedure, shortened: (§2)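 Planktonic broth microdilution followed CLSI M27-A2, with caspofungin dissolved in water. After 48 h, XTT-menadione was added to the wells and plates were kept 1 h at 35°C in the dark. Plates were then centrifuged and supernatant A490 was read. MIC was the lowest concentration giving a 50% decrease in metabolic activity versus drug-free control. Paradoxical growth was defined as ≥20% of control activity above the MIC.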

Candida tropicalis [3] = test: Effect on morphology in Candida tropicalis grown as planktonic cells assessed as rounding and clumping at 8 ug/ml after 48 hrs; format: functional, organism-based
Procedure, shortened: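 Clinical isolates were tested by CLSI M27-A2 broth microdilution with caspofungin dissolved in sterile water. After 48 h incubation, cells were taken from drug-containing and drug-free control wells. They were examined by light microscopy at ×400 for hyphae or pseudohyphae, rounding or clumping, and enlarged globose cells.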

Candida tropicalis [4] = test: Antimicrobial activity against Candida tropicalis BR-A24 grown as planktonic cell after 48 hrs by XTT reduction assay; format: functional; procedure, shortened: as §2
Candida orthopsilosis [5] = test: Antimicrobial activity against Candida orthopsilosis BR-A34 grown as biofilm after 48 hrs by XTT reduction assay; format: functional; conditions: Lodderomyces orthopsilosis; procedure, shortened: as §1
Candida albicans [6] = test: Antimicrobial activity against Candida albicans BR-A7 grown as biofilm assessed as concentration producing paradoxical growth after 48 hrs by XTT reduction assay; format: functional
Procedure, shortened: (§3)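 Sabouraud-grown cells were shaken overnight (18 h, 120 rpm, 35°C) in RPMI 1640 with MOPS at pH 7.0, then washed and set at ~1 × 10^7 cells/ml. Attachment lasted 1.5 h at 37°C, and growth ran 24 h before challenge. Caspofungin was added in RPMI at 2–1,024 μg/ml (10 doublings) for 48 h at 35°C with shaking. XTT-menadione was read at 490 nm after 1 h at 35°C in the dark, with blank wells subtracted. MIC was taken as 50% reduction versus drug-free wells, and PG as >50% of control above MIC. Assays were run in duplicate.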

Candida orthopsilosis [7] = test: Antimicrobial activity against Candida orthopsilosis BR-A37 grown as biofilm after 48 hrs by XTT reduction assay; format: functional; conditions: Lodderomyces orthopsilosis; procedure, shortened: as §1
Candida parapsilosis [8] = test: Antimicrobial activity against Candida parapsilosis BR-A30 grown as planktonic cell after 48 hrs by XTT reduction assay; format: functional; conditions: Lodderomyces parapsilosis; procedure, shortened: as §2
Candida metapsilosis [9] = test: Antimicrobial activity against Candida metapsilosis BR-A42 grown as biofilm after 48 hrs by XTT reduction assay; format: functional; conditions: Lodderomyces metapsilosis; procedure, shortened: as §3
Candida metapsilosis [10] = test: Antimicrobial activity against Candida metapsilosis BR-A41 grown as planktonic cell assessed as paradoxical growth after 48 hrs by XTT reduction assay; format: functional, organism-based
Procedure, shortened: (§4)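 Planktonic cells were tested by CLSI M27-A2 broth microdilution with caspofungin in water, incubated 48 h. XTT-menadione was added to each well, plates were held 1 h at 35°C in the dark and centrifuged, and supernatant absorbance was read at 490 nm. MIC was defined as 50% decrease in metabolic activity versus drug-free control. PG was defined as ≥20% of control activity at concentrations above MIC.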

Candida metapsilosis [11] = test: Effect on morphology in Candida metapsilosis grown as biofilm assessed as inhibition of hyphae and pseudohyphae at 16 ug/ml after 48 hrs; format: functional, organism-based
Procedure, shortened: (§5)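 Biofilms formed in RPMI 1640 wells were exposed to caspofungin for 48 h and compared with drug-free control wells. Wells were examined in the plate under an inverted light microscope at ×200 and photographed.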

Candida metapsilosis [12] = test: Antimicrobial activity against Candida metapsilosis BR-A44 grown as biofilm after 48 hrs by XTT reduction assay; format: functional; conditions: Lodderomyces metapsilosis; procedure, shortened: as §3
Candida albicans [13] = test: Effect on morphology in Candida albicans grown as planktonic cells assessed as inhibition of hyphae and pseudohyphae at 16 ug/ml after 48 hrs; format: functional, organism-based
Procedure, shortened: (§6)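 Cells were taken from caspofungin-containing and drug-free wells of the planktonic broth microdilution test after 48 h. They were examined by light microscopy at ×400.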

Candida tropicalis [14] = test: Antimicrobial activity against Candida tropicalis BR-A18 grown as biofilm assessed as paradoxical growth after 48 hrs by XTT reduction assay; format: functional, organism-based
Procedure, shortened: (§7)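 Clinical isolates were grown overnight (18 h, 35°C, 120 rpm) in RPMI 1640 with MOPS, pH 7.0, then washed and set to ~1 × 10^7 cells/ml. Cells attached for 1.5 h at 37°C, 75 rpm, then biofilms grew 24 h. Caspofungin was given as doubling dilutions of 2–1,024 μg/ml for 48 h at 35°C, 75 rpm. Read-out was XTT-menadione in PBS, 1 h at 35°C in the dark, A490, cell-free blank subtracted. MIC was a 50% drop in activity versus drug-free; PG was >50% of control above MIC. Run in duplicate.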

Candida orthopsilosis [15] = test: Antimicrobial activity against Candida orthopsilosis BR-A37 grown as planktonic cell after 48 hrs by XTT reduction assay; format: functional; conditions: Lodderomyces orthopsilosis; procedure, shortened: as §2
Candida orthopsilosis [16] = test: Antimicrobial activity against Candida orthopsilosis BR-A38 grown as planktonic cell after 48 hrs by XTT reduction assay; format: functional; conditions: Lodderomyces orthopsilosis; procedure, shortened: as §2
Candida parapsilosis [17] = test: Effect on morphology in Candida parapsilosis grown as biofilm assessed as inhibition of hyphae and pseudohyphae at 128 ug/ml after 48 hrs; format: functional, organism-based; procedure, shortened: as §5
Candida metapsilosis [18] = test: Antimicrobial activity against Candida metapsilosis BR-A44 grown as planktonic cell after 48 hrs by XTT reduction assay; format: functional; conditions: Lodderomyces metapsilosis; procedure, shortened: as §4
Candida parapsilosis [19] = test: Antimicrobial activity against Candida parapsilosis BR-A25 grown as biofilm assessed as concentration producing paradoxical growth after 48 hrs by XTT reduction assay; format: functional; procedure, shortened: as §7
Candida tropicalis [20] = test: Antimicrobial activity against Candida tropicalis BR-A24 grown as planktonic cell assessed as paradoxical growth after 48 hrs by XTT reduction assay; format: functional, organism-based
Procedure, shortened: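 Planktonic broth microdilution followed CLSI M27-A2, with caspofungin dissolved in water. After 48 h, XTT-menadione was added to each well and plates were incubated 1 h at 35°C in the dark. Cells were pelleted by centrifugation and the supernatant was read at 490 nm. MIC was the lowest concentration giving a 50% drop in metabolic activity versus the drug-free control. PG was ≥20% of drug-free activity above the MIC.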

Candida orthopsilosis [21] = test: Antimicrobial activity against Candida orthopsilosis BR-A38 grown as planktonic cell assessed as concentration producing paradoxical growth after 48 hrs by XTT reduction assay; format: functional; procedure, shortened: as §4
Candida albicans [22] = test: Antimicrobial activity against Candida albicans BR-A7 grown as biofilm after 48 hrs by XTT reduction assay; format: functional; procedure, shortened: as §1
Candida orthopsilosis [23] = test: Antimicrobial activity against Candida orthopsilosis BR-A38 grown as biofilm after 48 hrs by XTT reduction assay; format: functional; conditions: Lodderomyces orthopsilosis; procedure, shortened: as §3
Candida orthopsilosis [24] = test: Antimicrobial activity against Candida orthopsilosis BR-A37 grown as planktonic cell assessed as concentration producing paradoxical growth after 48 hrs by XTT reduction assay; format: functional; procedure, shortened: as §4
Candida orthopsilosis [25] = test: Effect on morphology in Candida orthopsilosis grown as planktonic cells assessed as rounding and clumping at 64 ug/ml after 48 hrs; format: functional, organism-based; procedure, shortened: as §6

## CC[C@H](C)C[C@H](C)CCCCCCCCC(=O)N[C@H]1C[C@@H](O)[C@@H](NCCN)NC(=O)[C@@H]2[C@@H](O)CCN2C(=O)[C@H]([C@H](O)CCN)NC(=O)[C@H]([C@H](O)[C@@H](O)c2ccc(O)cc2)NC(=O)[C@@H]2C[C@@H](O)CN2C(=O)[C@H]([C@@H](C)O)NC1=O [CASPOFUNGIN]
Candida orthopsilosis [1]
  MIC: 2 µg/mL (≈ 1.83 µM)
Candida parapsilosis [2]
  MIC: 2 µg/mL (≈ 1.83 µM)
Candida tropicalis [3]
  Activity: Active
Candida tropicalis [4]
  MIC: 1 µg/mL (≈ 0.915 µM)
Candida orthopsilosis [5]
  MIC: 2 µg/mL (≈ 1.83 µM)
Candida albicans [6]
  Activity: 16 µg/mL
Candida orthopsilosis [7]
  MIC: 2 µg/mL (≈ 1.83 µM)
Candida parapsilosis [8]
  MIC: 2 µg/mL (≈ 1.83 µM)
Candida metapsilosis [9]
  MIC: 2 µg/mL (≈ 1.83 µM)
Candida metapsilosis [10]
  Activity: inactive
Candida metapsilosis [11]
  Activity: Active
Candida metapsilosis [12]
  MIC: 2 µg/mL (≈ 1.83 µM)
Candida albicans [13]
  Activity: Active
Candida tropicalis [14]
  Activity: Active
Candida orthopsilosis [15]
  MIC: 2 µg/mL (≈ 1.83 µM)
Candida orthopsilosis [16]
  MIC: 2 µg/mL (≈ 1.83 µM)
Candida parapsilosis [17]
  Activity: Active
Candida metapsilosis [18]
  MIC: 2 µg/mL (≈ 1.83 µM)
Candida parapsilosis [19]
  Activity: 16 µg/mL
Candida tropicalis [20]
  Activity: Active
Candida orthopsilosis [21]
  Activity: 16 µg/mL
Candida albicans [22]
  MIC: 2 µg/mL (≈ 1.83 µM)
Candida orthopsilosis [23]
  MIC: 512 µg/mL (≈ 468 µM)
Candida orthopsilosis [24]
  Activity: 32 µg/mL
Candida orthopsilosis [25]
  Activity: Active
